RGS4 inh = inhibitors of human RGS4; P49798; B-score at 10 µM; HEK293 M3R/RGS4 inducible, Fluo-4 calcium flux; hits give high values; triggered by carbachol at its EC20; AID 463165; 0.45% of 310,000 active;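 active = B-score, a plate-corrected calcium signal, over three deviations above library mean, with baseline fluorescence within five deviations of library mean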;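 note: RGS4 expression induced by doxycycline in cells with stable M3 receptor; B-score is computed from the integrated fluorescence ratio over baseline after carbachol; higher B-score means a larger calcium signal and so more RGS4 inhibition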
Target sequence (P49798 whole entry, looked up): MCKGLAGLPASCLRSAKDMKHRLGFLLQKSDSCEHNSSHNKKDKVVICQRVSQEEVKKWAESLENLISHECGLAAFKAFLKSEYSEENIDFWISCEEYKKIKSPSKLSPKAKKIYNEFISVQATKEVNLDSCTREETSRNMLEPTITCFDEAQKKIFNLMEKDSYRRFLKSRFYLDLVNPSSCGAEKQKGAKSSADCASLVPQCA
RGS4 act = RGS4 potentiation or activation. 0.92% of 310,000 active. HEK293 M3R/inducible RGS4, carbachol calcium flux Fluo4; hits give low values. B-score at 10 µM;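 active = B-score of the integrated calcium signal more than 4 SD below the library mean, with starting fluorescence not abnormally high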;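 note: negative B-score means reduced calcium response which marks RGS4 activation or potentiation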
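System – HEK293 FlpIn-TREx cells, stable M3R, doxycycline-inducible RGS4 · Reagent – ECmax carbachol challenge · Times – compound preincubation 20 min at room temperature before agonist · Technique – Fluo4 fluorescence kinetic imaging of calcium · Measure – B score of integrated Fluo4 ratio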
MrgX1 allo act = human MrgX1 positive allosteric modulation, primary screen; Q96LB2; MrgX1-HEK293, Fluo-4 calcium flux, FDSS; hits give high values; B-score at 10 µM; 0.63% of 310,000 active; AID 588675;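 active = plate-corrected calcium response at least 3 library SD above typical, normal starting fluorescence, not activating the receptor alone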;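 note: compound read alongside a low EC10 to EC30 dose of BAM8-22 agonist; peak minus trough fluorescence over baseline measured at the second addition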
Target sequence (Q96LB2 whole entry, looked up): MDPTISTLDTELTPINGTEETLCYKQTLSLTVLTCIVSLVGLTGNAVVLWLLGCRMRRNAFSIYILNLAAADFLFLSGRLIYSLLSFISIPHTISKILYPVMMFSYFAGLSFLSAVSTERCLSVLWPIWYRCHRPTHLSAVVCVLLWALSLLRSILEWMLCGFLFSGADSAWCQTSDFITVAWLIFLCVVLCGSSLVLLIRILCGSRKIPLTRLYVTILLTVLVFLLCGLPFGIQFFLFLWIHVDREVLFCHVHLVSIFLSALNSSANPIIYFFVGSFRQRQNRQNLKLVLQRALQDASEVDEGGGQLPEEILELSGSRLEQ
MrgX1 antagonist = human MrgX1 receptor antagonism, primary screen; Q96LB2; MRGX1-HEK293 calcium flux, Fluo-4, BAM8-22 antagonism; hits give low values; B-score at 10 µM; 1.3% of 310,000 active;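 active = calcium-response B-score plate-corrected more than 3 library SD below zero, starting fluorescence within 5 deviations, no agonist response on first addition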;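 note: peak minus trough fluorescence over baseline after final BAM8-22 challenge near maximal dose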
MrgX1 ag = agonists of human MrgX1 receptor; Q96LB2; MrgX1-HEK293 cells, Fluo-4 calcium fluorescence, agonist mode; hits give high values; B-score at 10 µM; 0.44% of 310,000 active;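 active = calcium response B-score plate-corrected fluorescence ratio at least 3 library SD, with starting fluorescence B-score inside 5 SD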
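times = overnight plating, then 30 min 37 °C plus 30 min room-temperature dye loading | assay system = stable human MrgX1 HEK293 cell line | input = fifteen thousand cells per well | signal = kinetic calcium dye fluorescence, Fluo-4 NW | dosing = compound delivered in addition one of three | read-out = B-scored fluorescence response ratio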
MrgX1 allo conf = reconfirmed allosteric activator of human MrgX1 receptor; 13% of 1,200 active; MrgX1-HEK293, Fluo-4 calcium fluorescence, FDSS; activation (ratio percentage), % at 10 µM; shares compounds with MrgX1 allo act;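 active = ratio at least 3 SD above the weak peptide control, stable starting fluorescence, no direct agonism earlier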;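 note: compound followed by low BAM8-22 agonist challenge near EC20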
HEK293 Ca flux = counter-screen for MrgX1 antagonists: effect in parental HEK293 cells; shares compounds with MrgX1 antagonist; Fluo-4 calcium fluorescence, FDSS; fluorescence ratio F(max-min)/F0 at 10 µM; 2% of 4,000 active; AID 624111;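 active = duplicate-averaged calcium fluorescence ratio at least three times the standard deviation of buffer wells, a nonspecific response in parental cells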
HEK293 Ca counter = counter-screen for MrgX1 allosteric activators: effect in parental HEK293 cells | shares compounds with MrgX1 antagonist | parental HEK293 calcium flux, Fluo-4 fluorescence ratio; hits give high values | fluorescence ratio F(max-min)/F0 at 10 µM | 0.4% of 4,000 active | AID 624114;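 active = calcium fluorescence ratio, averaged over duplicates, at least 3 SD of the buffer-well ratio, meaning a nonspecific response in receptor-free cells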;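 note: untransfected parental HEK293 lacking MrgX1 used as counterscreen for MrgX1 allosteric activators; fluorescence change taken during the second addition on a kinetic imager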
HEK293 Ca cntr2 = MrgX1 activator counter-screen hit in parental HEK293 cells. shares compounds with MrgX1 antagonist. Fluo-4 calcium fluorescence (FDSS); hits give high values. fluorescence ratio F(max-min)/F0 at 10 µM. 8.7% of 4,000 active. AID 624115;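 active = calcium fluorescence ratio at least three times the spread of buffer wells, meaning a non-specific response in parental cells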
* hit, by the source's call; i = inactive; nt = not tested or not shown. Sampled rows, rich in hits. Any-hit rate of the full collection: about 3.5%.

SMILES | RGS4 inh | RGS4 act | MrgX1 allo act | MrgX1 antagonist | MrgX1 ag | MrgX1 allo conf | HEK293 Ca flux | HEK293 Ca counter | HEK293 Ca cntr2
CCN(CCCNC(=O)c1nn(C)c2c1CS(=O)(=O)c1ccccc1-2)Cc1ccccc1 | i | i | i | i | i | nt | nt | nt | nt
CC(C)S(=O)(=O)C1=NSC2=NC(=O)/C(=C\c3ccc(OC(=O)c4ccco4)cc3)C(=N)N21 | i | i | 35* | i | i | i | i | i | i
O=C(NCCc1ccccc1)c1cc(S(=O)(=O)N2CCCC2)ccc1F | i | i | i | i | i | nt | nt | nt | nt
Cc1ccc(NC2(C#N)C(=O)Nc3ccccc32)cc1C (stereo not given) | i | i | 9* | i | i | i | i | i | 47*
CN(Cc1cnccn1)Cc1nc(Cc2ccccc2Cl)no1 | i | i | i | i | i | nt | nt | nt | nt
CCOC(=O)c1c(C)[nH]c(C)c1S(=O)(=O)N1CCN(c2ccc(F)cc2)CC1 | i | i | i | i | i | nt | nt | nt | nt
Cn1cc(Cl)c(C(=O)NC2CCCCCC2)n1 | i | i | i | i | i | nt | nt | nt | nt
CN(C)S(=O)(=O)N1CCC(Oc2cccc(C(=O)NC3CCCCC3)c2)CC1 | i | i | i | i | i | nt | nt | nt | nt
C=CCc1ccccc1Oc1cc(F)nc(N)n1 | i | i | 15* | i | i | 9.9%* | i | i | i
O=C(CNC(=O)C1CCCCC1)Nc1ccccc1 | i | i | i | i | i | nt | nt | nt | nt
O=C(Cn1cc2c(n1)CCCC2)Nc1ccccc1Br | i | i | 22* | i | i | i | i | i | i
Cc1ccc(Sc2ncccc2C(=O)N(C)Cc2cccs2)c(C)c1 | i | i | 25* | i | i | i | i | i | i
Cc1nn(-c2ccccc2)nc1C(=O)Nc1nnc(C(F)(F)F)s1 | i | i | 6.5* | i | i | i | i | i | 68*
O=C(OCc1nnc(-c2ccccc2)o1)c1cn(-c2ccccc2)nc1-c1ccccc1 | i | i | i | i | i | nt | nt | nt | nt
CN1CCN(c2ccc(Cl)cc2NC(=O)C2COc3ccccc3O2)CC1 (stereo not given) | i | i | 6.5* | i | i | i | i | i | i
COc1cccc(C(=O)Nc2nnc(-c3ccc(Cl)cc3)o2)c1 | i | i | 8.4* | i | i | i | i | i | i
CC(C)Nc1nc(NC(C)(C)C)nc(Oc2ccc(=O)n(C)n2)n1 | i | i | 28* | i | i | i | i | i | i
CC(NC(=O)Nc1ccc(Br)cc1)C(C)(C)C (stereo not given) | i | i | 7.8* | i | i | i | i | i | i
CC(=O)Nc1ccc(NC(=O)c2ccccc2CCc2ccccc2)cc1 | i | i | 15* | i | i | i | i | i | i
CSCCC(NS(=O)(=O)c1ccccc1F)C(=O)NCCCn1nc(C)cc1C (stereo not given) | i | i | i | i | i | nt | nt | nt | nt
Nc1nc2ccccc2n1CCOc1ccc(Cl)cc1 | i | i | 6.6* | i | i | i | i | i | i
COc1ccc(OC)c(N(CC(=O)N2CCN(c3cc(Cl)ccc3C)CC2)S(C)(=O)=O)c1 | i | i | 29* | i | i | 93%* | i | i | 54*
COc1cccc(C(=O)COc2cccc(NC(=O)c3ccco3)c2)c1 | i | i | 6.6* | i | i | i | i | i | i
COc1ccc(NCC(=O)Nc2ccc(Br)cc2F)c(OC)c1 | i | i | 9.2* | i | i | i | i | i | i
COc1ccc2c(CC(=O)Nc3ccc(OC)c(NS(=O)(=O)c4ccc(F)cc4)c3)coc2c1 | i | i | i | i | i | nt | nt | nt | nt
SMILES | RGS4 inh | RGS4 act | MrgX1 allo act | MrgX1 antagonist | MrgX1 ag | MrgX1 allo conf | HEK293 Ca flux | HEK293 Ca counter | HEK293 Ca cntr2
O=C(COC(=O)c1ccc(S(=O)(=O)NCc2ccco2)cc1)Nc1ccc(Cl)cn1 | i | i | 8.1* | i | i | i | i | i | i
Cc1ccc(NC(=O)COC(=O)C2C3CC4OC(=O)C2C4C3)cc1 (stereo not given) | i | i | 26* | i | i | i | i | i | i
C/C(=C\C(=O)c1ccccc1)NCc1ccc(F)cc1 | i | i | 7.4* | i | i | i | i | i | i
Cc1ccc(C)n1-n1c(C)nc2sc(-c3ccccc3)cc2c1=O | i | i | 19* | i | i | i | i | i | i
CC1CC(C)CN(CCCNC(=O)c2nn(C)c3c2CS(=O)(=O)c2ccccc2-3)C1 (stereo not given) | i | i | i | i | i | nt | nt | nt | nt
CCn1ncc(Br)c1C(=O)NC1CCCCCCC1 | i | i | i | i | i | nt | nt | nt | nt
CC(C)CNc1ncnc2c1cnn2Cc1ccccc1Cl | i | i | 10* | i | i | i | i | i | i
CCn1c(=O)cc(C(F)(F)F)[nH]c1=S | i | i | i | i | i | nt | nt | nt | nt
CN(Cc1cnccn1)Cc1nc(Cc2ccccc2F)no1 | i | i | 10* | i | i | i | i | i | i
O=C(CSC1=NCCN1)NC(c1ccccc1)c1ccccc1 | i | i | 13* | i | i | i | i | i | i
COc1ccc(S(=O)(=O)Nc2ccccc2C(=O)N2CCOCC2)cc1Cl | i | i | i | i | i | nt | nt | nt | nt
Cc1ccc(NC2=NC(c3ccccc3)n3c(nc(C)cc3=O)N2)c(C)c1 (stereo not given) | i | i | 122* | i | i | i | i | i | i
CN(C)S(=O)(=O)Oc1cccc(C(=O)Nc2ccc(Cl)cc2)c1 | i | i | 7.7* | i | i | i | i | i | i
Cc1cc(OCC(=O)Nc2ccccc2N2CCCCC2)ccc1C(C)C | i | i | 6.9* | i | i | i | i | i | i
